Assay results from publication PMC10099993 (Clinical Pharmacology in Drug Development, 2022).
Where “and” joins values, the source holds several entries; their conditions need not be identical. Equal values may be shown once. Read-outs that look alike come from different tables or passages of the source.

What was measured:
cytochrome P450 (CYP) 3A = conditions: previous pharmacokinetic analyses ref 4; cited from earlier work
[1] = assay type: in vivo, human; conditions: for half-life / Cmax: human, plasma; for half-life: oral; for Cmax: po; for dose-normalized AUCinf, geometric LS mean / dose-normalized AUClast, geometric LS mean / dose-normalized Cmax, geometric LS mean: ANOVA
In short: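 Healthy adults of both sexes, 18–60 y, BMI 18–30 kg/m2. Randomized three-period crossover (sequences ABC/BCA/CAB), with a single fasted oral dose and 240 mL water on day 1 of each period and a 10-day washout. Plasma sampled 0.5–144 h postdose and analysed by validated LC-MS/MS. Noncompartmental PK. Mixed-effects ANOVA on dose-normalized ln Cmax/AUC versus the 400 mg reference. Power model: 90% CI of slope against the 80–120% interval.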

[2] = following oral administration; background statement, no reference given; cited from earlier work
rCYP3A4 = rCYP3A4 (Homo sapiens, UniProt P08684); assay: In vitro metabolic enzyme identification, recombinant human CYP incubation; assay type: in vitro ADME; conditions: 1 μM pexidartinib, NADPH, 37°C, 30 minutes
Sequence of rCYP3A4 (P08684 whole entry): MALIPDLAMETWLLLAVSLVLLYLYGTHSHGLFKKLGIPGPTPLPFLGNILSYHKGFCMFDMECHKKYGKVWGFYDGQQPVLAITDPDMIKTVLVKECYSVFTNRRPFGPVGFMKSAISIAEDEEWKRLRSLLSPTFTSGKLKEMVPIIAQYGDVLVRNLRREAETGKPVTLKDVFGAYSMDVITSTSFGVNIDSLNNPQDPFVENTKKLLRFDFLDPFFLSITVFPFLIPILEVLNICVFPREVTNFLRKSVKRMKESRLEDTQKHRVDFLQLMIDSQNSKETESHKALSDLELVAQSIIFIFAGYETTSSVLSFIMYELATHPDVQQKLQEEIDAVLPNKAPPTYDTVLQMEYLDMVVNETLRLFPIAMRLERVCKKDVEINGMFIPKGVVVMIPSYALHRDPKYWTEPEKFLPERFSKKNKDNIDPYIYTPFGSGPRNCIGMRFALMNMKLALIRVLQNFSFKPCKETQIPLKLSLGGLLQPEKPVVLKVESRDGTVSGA
In short: (§1)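 1 μM test compound incubated with a panel of recombinant human CYPs (1A2, 2B6, 2C8, 2C9, 2C19, 2D6, 3A4, 3A5) plus NADPH at 37°C for 30 minutes. Parent loss measured by LC-MS/MS.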

rCYP3A5 = rCYP3A5 (Homo sapiens, UniProt P20815); assay: as above; assay type: in vitro ADME; conditions: 1 μM pexidartinib, NADPH, 37°C, 30 minutes
Sequence of rCYP3A5 (P20815 whole entry): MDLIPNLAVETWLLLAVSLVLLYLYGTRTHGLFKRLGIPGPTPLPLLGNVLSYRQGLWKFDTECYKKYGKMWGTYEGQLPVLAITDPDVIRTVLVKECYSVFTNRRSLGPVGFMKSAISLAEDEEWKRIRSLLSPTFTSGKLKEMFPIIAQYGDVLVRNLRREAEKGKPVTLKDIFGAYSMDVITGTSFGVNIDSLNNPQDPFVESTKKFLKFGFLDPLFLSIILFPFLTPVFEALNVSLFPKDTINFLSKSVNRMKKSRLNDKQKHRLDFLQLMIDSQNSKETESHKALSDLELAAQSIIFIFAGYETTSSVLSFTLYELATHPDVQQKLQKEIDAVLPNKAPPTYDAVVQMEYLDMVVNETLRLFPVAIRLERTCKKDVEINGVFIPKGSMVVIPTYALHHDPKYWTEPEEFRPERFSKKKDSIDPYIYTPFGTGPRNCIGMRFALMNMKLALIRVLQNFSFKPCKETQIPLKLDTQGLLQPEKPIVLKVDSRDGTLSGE
In short: as §1

[3] = Mass balance study, single oral dose of [14C]-pexidartinib 400 mg; assay type: in vivo, human; conditions: for Percent of Radioactive Dose, feces: pooled feces
In short: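 Eight healthy men, 19–55 y, BMI 19–32 kg/m2. Single oral 400 mg (150 μCi) 14C suspension with ~50 mL water after ≥8 h fast, fasting ≥4 h after dosing. Confined ≥168 h; urine and feces collected up to 240 h. Total radioactivity by scintillation counting. Parent in plasma by validated LC-MS/MS. Radio-LC-MS profiling of metabolites. Noncompartmental PK.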

CYP2C9 = conditions: previous pharmacokinetic analyses ref 4; cited from earlier work
[4] = across all three dose levels, 90%CI
[5] = dose-proportionality study, 18 subjects
[6] = pexidartinib 200 mg vs 400 mg (400 mg reference)
[7] = pexidartinib 400 mg vs 600 mg (400 mg reference)
[8] = male, human, plasma, po, 400 mg
[9] = single oral [14C]-pexidartinib 400 mg
[10] = single oral [14C]-pexidartinib 400 mg, N = 8, median (range)

FC(F)(F)c1ccc(CNc2ccc(Cc3c[nH]c4ncc(Cl)cc34)cn2)cn1 [Pexidartinib]
effect on CYP3A (cytochrome P450 (CYP) 3A): moderate inducer | dose proportionality by power model ([1]; 200-600 mg, 90%CIs overlapped the 0.80-1.20 acceptance interval): inconclusive | slope estimate for AUClast versus dose (power model) [1, 4]: 0.85 (90%CI 0.77, 0.92) | slope estimate for Cmax versus dose (power model) [1, 4]: 0.83 (90%CI 0.74, 0.91) and 0.83 (90%CI, 0.74, 0.91) | severity of TEAEs ([1]; all TEAEs, dose-proportionality study): grade 1 | TEAE leading to death, serious adverse event, or discontinuation [1, 5]: No subject | subjects who experienced TEAEs [1, 5]: four | half-life [1]: 24.8 to 26.7 h | half-life ([1]; 600 mg): 24.8 h | Cmax ([1]; 200 mg): 2.49 µg/mL | Cmax ([1]; 400 mg): 4.66 µg/mL | Cmax ([1]; 600 mg): 6.03 µg/mL | dose-normalized AUCinf, geometric LS mean ratio (90%CI) [1, 6]: 101.3 (93.5, 109.7) % | dose-normalized AUClast, geometric LS mean ratio (90%CI) [1, 6]: 101.3 (93.5, 109.8) % | dose-normalized Cmax, geometric LS mean ratio (90%CI) [1, 6]: 105.9 (96.8, 115.8) % | dose-normalized AUCinf, geometric LS mean ([1]; pexidartinib 200 mg, n = 18): 209.4 ng·h/mL/mg | dose-normalized AUClast, geometric LS mean ([1]; pexidartinib 200 mg, n = 18): 204.1 ng·h/mL/mg | dose-normalized Cmax, geometric LS mean ([1]; pexidartinib 200 mg, n = 18): 11.7 ng/mL • mg | t1/2, pexidartinib in plasma ([1]; pexidartinib 200 mg, n = 18, mean (SD)): 25.5 (5.2) h | dose-normalized AUCinf, geometric LS mean ratio (90%CI) [1, 7]: 83.7 (77.3, 90.7) % | dose-normalized AUClast, geometric LS mean ratio (90%CI) [1, 7]: 84.1 (77.6, 91.2) % | dose-normalized Cmax, geometric LS mean ratio (90%CI) [1, 7]: 86.3 (79.0, 94.4) % | dose-normalized AUCinf, geometric LS mean ([1]; pexidartinib 400 mg, n = 18): 206.8 ng·h/mL/mg | dose-normalized AUClast, geometric LS mean ([1]; pexidartinib 400 mg, n = 18): 201.4 ng·h/mL/mg | dose-normalized Cmax, geometric LS mean ([1]; pexidartinib 400 mg, n = 18): 11.0 ng/mL • mg | dose-normalized AUCinf, geometric LS mean ([1]; pexidartinib 600 mg, n = 18): 173.2 ng·h/mL/mg | dose-normalized AUClast, geometric LS mean ([1]; pexidartinib 600 mg, n = 18): 169.4 ng·h/mL/mg | dose-normalized Cmax, geometric LS mean ([1]; pexidartinib 600 mg, n = 18): 9.5 ng/mL • mg | time of maximum plasma concentrations [2]: approximately 2.5 hours | substrate loss (rCYP3A4): 100 % loss | substrate loss (rCYP3A5): 100 % loss | time of peak pexidartinib and total radioactivity ([3]; after the oral dose, pexidartinib and total radioactivity together): 1.75 to 2.0 h | severity of TEAEs ([3]; all events, mass balance study): mild (grade 1) | oral bioavailability ([3]; inferred from 44% of dose excreted unchanged in feces): moderate | Cmax [3, 8]: 2.92 µg/mL | Tmax [3, 8]: 1.75 h | half-life [3, 8]: 28.7 h | AUC(0-t) ([3]; male, human, plasma, po, 400 mg, AUClast, pexidartinib in plasma, single oral [14C]-pexidartinib 400 mg, N = 8, mean (CV%)): 60.4 µg·h/mL | TEAE deemed by the investigator to be related to pexidartinib treatment ([3]; mass balance study): Diarrhea | TEAE leading to death, serious adverse event, or discontinuation ([3]; mass balance study, 8 subjects): No subject | number of TEAEs ([3]; mass balance study, 8 subjects): four | administered radioactivity recovered in the feces ([3]; over 240 hours, single oral [14C]-pexidartinib 400 mg): 64.8% | administered radioactivity recovered in the urine ([3]; over 240 hours, single oral [14C]-pexidartinib 400 mg, listed as [^14C]‐pexidartinib): 27.4% | administered radioactivity recovered in the urine ([3]; over 240 hours, single oral [14C]-pexidartinib 400 mg, listed as pexidartinib): > 20% | share of total radioactivity in the plasma ([3]; plasma, single oral [14C]-pexidartinib 400 mg): 34.9% | Percent of Radioactive Dose, feces [3, 9]: 44% | Percent of Radioactive Dose, feces ([3]; single oral [14C]-pexidartinib 400 mg, listed as pexidartinib): 44.0% | Percent of Radioactive Dose, urine ([3]; pooled urine, single oral [14C]-pexidartinib 400 mg): no detectable | AUC0-24 of total plasma radioactivity relative to plasma pexidartinib [3, 9]: approximately 2 fold | AUClast of total radioactivity in plasma relative to pexidartinib in plasma [3, 9]: 3 fold | Cmax of total plasma radioactivity relative to plasma pexidartinib [3, 9]: approximately 2 fold | Tmax, total radioactivity in plasma [3, 10]: 2.0 (1.5, 3.0) h | Tmax, total radioactivity in whole blood [3, 10]: 2.0 (1.5, 3.0) h | effect on CYP2C9 (CYP2C9): weak inhibitor
